# From PubChem
# CCR6 antag: blocks CCL20-driven beta-arrestin recruitment at human CCR6; inhibition, % at 20 µM; CHO-K1 CCR6 PathHunter beta-arrestin, luminescence, CCL20-stimulated; hit rate 0.49% among 340,000;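 active = compounds whose inhibition of the agonist-driven luminescence signal at 20 µM reaches about 50%, limit read from the data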;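 note: cells stimulated with CCL20 at 14 nM final; plate controls were DMSO with CCL20 for no effect and DMSO without agonist for full effect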
# CXCR6 inh: blocks human CXCR6 beta-arrestin recruitment | hit rate 0.36% among 360,000 | inhibition, % at 20 µM | O00574 | CHO-K1 PathHunter CXCR6 beta-arrestin, luminescence; in the data active = inhibition above about 34%, passing the limit was not always enough;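 note: antagonist mode with CXCL16 agonist at 10 nM final; 0% = 10 nM CXCL16 with DMSO and 100% = unstimulated wells without agonist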
# Target sequence (O00574 whole entry, looked up): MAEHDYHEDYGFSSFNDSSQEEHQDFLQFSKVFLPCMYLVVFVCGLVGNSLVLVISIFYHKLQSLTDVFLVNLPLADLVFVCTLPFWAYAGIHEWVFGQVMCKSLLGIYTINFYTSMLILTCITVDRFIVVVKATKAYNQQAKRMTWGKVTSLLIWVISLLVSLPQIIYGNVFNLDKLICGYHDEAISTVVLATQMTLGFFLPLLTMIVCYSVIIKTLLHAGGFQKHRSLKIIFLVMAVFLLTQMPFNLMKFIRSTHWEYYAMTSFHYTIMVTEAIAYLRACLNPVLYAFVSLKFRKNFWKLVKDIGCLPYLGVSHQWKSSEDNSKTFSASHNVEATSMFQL
# APJ antag: APJ receptor antagonism. inhibition, % at 20 µM. P35414. AID 2521. hit rate 0.32% among 330,000. CHO-K1 APJ beta-arrestin complementation, luminescence;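 active = inhibition above about 40% at 20 µM, limit read from the data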;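 note: cells challenged with 10 nM apelin-13 agonist together with compound; plate controls were apelin-13 plus DMSO wells for no effect and DMSO wells lacking apelin-13 for full effect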
# Target sequence (P35414 whole entry, looked up): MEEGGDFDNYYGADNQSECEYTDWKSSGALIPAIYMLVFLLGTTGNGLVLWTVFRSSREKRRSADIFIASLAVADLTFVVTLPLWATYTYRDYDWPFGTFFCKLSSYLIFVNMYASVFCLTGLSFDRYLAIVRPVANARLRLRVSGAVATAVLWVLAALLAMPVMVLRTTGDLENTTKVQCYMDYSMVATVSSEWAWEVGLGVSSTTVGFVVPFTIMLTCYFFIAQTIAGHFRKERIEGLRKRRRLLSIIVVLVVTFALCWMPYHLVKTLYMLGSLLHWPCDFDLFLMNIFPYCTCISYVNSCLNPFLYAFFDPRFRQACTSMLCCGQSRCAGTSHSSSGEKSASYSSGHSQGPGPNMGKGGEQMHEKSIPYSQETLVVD
# EBI2 antag: EBI2 (human) antagonism; hit rate 0.81% among 360,000; inhibition, % at 5 µM; EBI2 beta-arrestin recruitment, luminescence, 7a,25-OHC stimulated; P32249; in the data active = inhibition above about 38%;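 note: enzyme fragment complementation signal reports receptor beta-arrestin coupling in cells; 0% = agonist plus DMSO wells and 100% = wells without agonist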
# HTR2A ag: mouse HTR2A agonism via beta-arrestin recruitment; P35363; hit rate 0.66% among 360,000; activation, % at 7.6 µM; AID 624169; CHO-K1 mHTR2A beta-arrestin complementation, luminescence; percent of 30 µM serotonin response;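 active = activation above a run cutoff, the mean activation of all tested compounds plus 3 SD, cut at about 14% in these data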;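 note: 0% = plate median of compound wells and 100% = 30 µM serotonin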
# APJ ag: activates the human apelin receptor APJ; hit rate 0.11% among 330,000; CHO-K1 APJ PathHunter beta-arrestin, luminescence; 0% DMSO wells, 100% apelin; P35414; activation, % at 20 µM;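 active = activation more than six SD over the plate average, tested at 20 µM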;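 note: 0% = DMSO alone and 100% = apelin-13 at 10 nM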
#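 Assay system – PathHunter CHO-K1 APJ (AGTRL-1) beta-arrestin reporter cells · Compound – one dose, 20 µM compound, 1% DMSO · Timing – compound 90 min 25 °C, reagent 1 h · Measured by – luminescence from split beta-galactosidase complementation, Galacton Star/Emerald II substrate · Measure – beta-arrestin recruitment to APJ as agonist activity, luminescent signal · Benchmarks – DMSO vs Apelin-13 10 nM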
# OPRM1 ag: OPRM1 agonism in mouse HTR2A counterscreen | shares compounds with HTR2A ag | U2OS OPRM1 beta-arrestin PathHunter, luminescence; DMSO 0%, DAMGO 9.3 µM 100% | activation, % at 9.3 µM | hit rate 5.3% among 2,300 | AID 624380;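 active = mean activation above the mean of DMSO-only wells plus 3 SD, cut at about 0.5% in these data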
# HTR2A ag conf: confirmation of mouse HTR2A serotonin receptor agonists; activation, % at 7.6 µM; shares compounds with HTR2A ag; AID 624381; CHO-K1 PathHunter beta-arrestin recruitment, luminescence; DMSO 0%, 30 µM serotonin 100%; hit rate 19% among 2,300;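 active = mean activation across triplicates above the hit threshold derived in the original primary screen, cut at about 15% in these data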
# * hit, by the source's call; . = not tested or not shown. Hits are enriched below; roughly 2.1% of the tested compounds scored in any of these assays.
SMILES,CCR6 antag,CXCR6 inh,APJ antag,EBI2 antag,HTR2A ag,APJ ag,OPRM1 ag,HTR2A ag conf
CC(=O)OC(C)(C)/C=C/C(=O)C(C)(O)C1[C@H](O)C[C@@]2(C)C3CC=C4C(CC[C@@H](O)C4(C)C)[C@]3(CO)C(=O)C[C@]12C (stereo partly drawn),20.2,7.4,12.3,-77.1,25.2*,-0.3,-0.1,3.7
Clc1ccccc1CN1CCN(c2ccccc2)CC1,14.3,2.3,6.7,8.2,26.6*,2.9,-0.3,53.3*
O=C(Cc1c(-c2ccccc2)nc2ccc(Br)cn12)N1CCCC1,.,-2.6,.,-12.5,-1.3,.,.,.
CC1=C[C@@H]2c3cccc4[nH]cc(c34)C[C@H]2N(C)C1,-1.2,-3.7,-14.5,0.1,27.9*,1.7,0.8*,143.8*
CCC(C)NC(=O)CCC(=O)OC1O[C@H]2OC3(C)CC[C@H]4[C@H](C)CCC(C1C)C24OO3 (stereo partly drawn),-17.7,-13.7,.,-21.3,-3.9,.,.,.
CCC(C)C(NC(=O)CCCNC(=O)CCC(=O)OC1O[C@H]2OC3(C)CC[C@H]4[C@H](C)CCC(C1C)C24OO3)C(=O)O (stereo partly drawn),.,-29.3,-39.6,-19.4,20.6*,11.9,0.6*,-3.9
Cn1cccc1CNCCc1ccccc1,.,.,14.5,.,.,0.6,.,.
O=Cc1cn(Cc2cccc([N+](=O)[O-])c2)c2ccccc12,25.8,7.2,14.3,3.4,-3.6,-4.4,.,.
c1cncc(C2CC(c3cccs3)n3ncnc3N2)c1 (stereo not drawn),-3.5,-7.7,-0.6,-8.8,4.2,-1.1,.,.
COc1ccc(CCNCc2cccn2C)cc1,3.6,-2.1,-32.8,4.1,27.6*,2.3,0.5*,17.0*
C=CCN1CCc2cccc3c2[C@H]1Cc1ccc(O)c(O)c1-3,0.6,-18.3,-28.9,-0.6,54.7*,1.9,1.2*,167.3*
COCCNC(=O)N1[C@H]2CC[C@@H]1C(C(=O)OC)=C(c1ccc(OC(F)(F)F)cc1)C2,14.0,-0.7,-10.2,2.5,-4.2,-2.0,.,.
Clc1cccc(N2CCNCC2)c1,16.2,3.0,-3.4,-3.7,24.7*,-4.1,-0.7,6.7
COc1ccccc1N1CCN(Cc2ccccc2Cl)CC1,-9.2,6.9,7.1,-8.2,-0.5,-4.8,.,.
CC(N)Cc1c[nH]c2ccc(Cl)cc12 (stereo not drawn),3.9,-5.4,-14.6,-14.0,79.6*,-2.0,-0.3,55.1*
CC(=O)N(C1=NCCCS1)c1ccc(Cl)cc1,-7.8,1.3,-14.2,-0.1,2.2,-2.4,.,.
Clc1ccc(N2CCN(Cc3ccccc3Cl)CC2)cc1,10.7,-10.2,-16.1,2.8,9.6,-5.5,.,.
CCOC(=O)CC1c2ccccc2-n2nncc2CN1C (stereo not drawn),4.4,0.7,.,1.9,-3.5,.,.,.
C[C@@H]1O[C@@H](O[C@@H]2C=C3CC[C@@H]4C(CC[C@]5(C)[C@@H](c6ccc(=O)oc6)CC[C@]45O)[C@@]3(C)CC2)[C@H](O)[C@H](O)[C@H]1O (stereo partly drawn),-19.1,-14.1,5.4,-12.8,18.3*,-2.4,6.3*,8.6
CC12CN3CC(C)(CN(C1)C3c1ccco1)C2=O (stereo not drawn),2.5,1.1,3.4,2.4,5.0,0.8,.,.
CC(=O)c1cccc(NC2=NCC(C)S2)c1 (stereo not drawn),1.5,8.6,12.8,2.6,8.5,-3.4,.,.
CC(NCc1ccc(Cl)c(Cl)c1)C(O)c1ccccc1 (stereo not drawn),1.7,2.1,-11.1,5.7,15.5*,0.7,-0.1,-4.3
COC(=O)C1=C(c2cccc(OC)c2OC)C[C@@H]2CC[C@H]1N2C,-1.1,-6.1,6.2,4.3,1.4,0.2,.,.
COc1ccc(C(c2nnnn2-c2ccc3c(c2)OCCO3)N2CCC(n3c(=O)[nH]c4ccccc43)CC2)cc1 (stereo not drawn),.,4.1,.,-12.0,18.5*,.,.,15.1*
Cc1cc(O)c2c(C)c(CC(=O)N3C[C@H]4C[C@@H](C3)c3cccc(=O)n3C4)c(=O)oc2c1,4.9,10.6,9.5,0.9,18.7*,-6.8,-0.7,-3.2
SMILES,CCR6 antag,CXCR6 inh,APJ antag,EBI2 antag,HTR2A ag,APJ ag,OPRM1 ag,HTR2A ag conf
Oc1ccc(-[n+]2c(-c3ccccc3)cc(-c3ccccc3)cc2-c2ccccc2)cc1,-27.7,-16.3,-32.1,-3.9,20.6*,10.3,0.5*,15.7*
COc1ccc(CCNCc2ccc(F)cc2)cc1OC,1.7,-10.9,2.2,1.1,-1.1,2.6,.,.
c1ccc2oc(N3CCNCC3)nc2c1,-1.6,0.0,-8.1,-1.0,29.4*,-2.5,-0.5,10.9
c1ccc(CN2Cc3ccccc3-n3nncc3C2)cc1,.,0.6,.,-6.5,-2.3,.,.,.
NC(=S)c1cn(C2OC(CO)C(O)C2O)c2ncnc(N)c12 (stereo not drawn),9.8,-5.0,.,0.8,3.6,.,.,.
Cc1ccc(-c2nc3ccc(C)cn3c2CC(=O)N(C)C)cc1,-12.8,1.7,-4.4,-2.7,28.9*,-6.5,-0.7,-2.9
O=C(NCc1cccnc1)C(Cl)(Cl)Cl,-0.7,0.2,4.9,-1.2,23.8*,0.5,-0.6,-3.8
O=C1NC(=O)[C@]2(Cc3ccccc3N3CCN(c4ccccc4)CC32)C(=O)N1c1ccccc1 (stereo partly drawn),4.3,-7.0,5.1,19.2,7.2,-5.1,.,.
CN1C(=O)NC(=O)[C@]2(Cc3ccccc3N3CCN(c4ccccc4)CC32)C1=O (stereo partly drawn),-17.9,5.1,-4.5,-3.0,16.6*,-1.2,-0.2,8.2
c1coc(CN2Cc3ccccc3-n3nncc3C2)c1,.,-7.3,.,-7.2,17.7*,.,-0.6,-2.1
CN1CCN(c2nc3ccccc3o2)CC1,-0.8,-5.5,-10.7,-0.6,-0.1,-4.7,.,.
CCCC(=O)NC(Oc1ccc(Cl)cc1Cl)C(Cl)(Cl)Cl (stereo not drawn),17.8,-4.5,-3.0,1.6,-0.5,5.3,.,.
COc1ccc(CCNCc2ccsc2)cc1OC,7.7,0.4,-1.1,2.2,18.8*,-2.2,-0.6,9.9
COc1ccc(-[n+]2c(-c3ccccc3)cc(-c3ccccc3)cc2-c2ccccc2)cc1,3.7,.,11.8,.,.,-2.8,.,.
